Scp1 inh – Scp-1 (human) phosphatase inhibition; 340,000 compounds, 0.88% hits; inhibition, % at 20 µM; Q9GZU7; Recombinant Scp1, phosphopeptide, malachite green phosphate absorbance;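 active = inhibition above about 50% at 20 µM, limit read from the data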;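 note: plate controls were DMSO wells with enzyme for no effect and wells lacking enzyme for full effect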
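Assay system: SCP-1 catalytic fragment, aa 76-261 | Buffer or medium: Tris acetate buffer pH 5.5 with MgCl2 and Tween-20 | Compound: One concentration, 20 µM, with 1.0% DMSO | Also added: Phospho 17-mer peptide substrate | Signal: Absorbance at 630 nm | Incubation: 45 min enzyme reaction at room temperature | Measure: % inhibition of SCP-1 phosphate liberation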
SUMO1 PPI mod – alters human SUMO1 binding to SIM partners; P63165; SUMO1 binding to a labelled peptide, TR-FRET, 1 h; inhibition, % at 20 µM; 360,000 compounds, 0.33% hits; in the data active = inhibition above about 37%
Target sequence (P63165 whole entry, looked up): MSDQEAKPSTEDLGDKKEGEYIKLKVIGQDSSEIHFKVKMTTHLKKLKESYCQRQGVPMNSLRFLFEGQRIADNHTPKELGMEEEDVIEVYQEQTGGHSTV
CASP6 VEID inh – inhibitors of human caspase-6; purified caspase-6, Z-VEID-R110 cleavage fluorescence; P55212; 350,000 compounds, 0.53% hits; inhibition, % at 12.5 µM;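 active = mean inhibition across replicates at least about 35%, with every replicate also reaching that limit, limit read from the data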;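 note: 0% = median of neutral control wells and 100% = no fluorescence left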
Target sequence (P55212 24-179 limits assumed): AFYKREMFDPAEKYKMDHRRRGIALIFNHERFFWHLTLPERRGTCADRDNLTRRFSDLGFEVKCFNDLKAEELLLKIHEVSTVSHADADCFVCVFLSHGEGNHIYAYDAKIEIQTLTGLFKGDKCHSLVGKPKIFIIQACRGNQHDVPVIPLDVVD
Target sequence (P55212 194-293 limits assumed): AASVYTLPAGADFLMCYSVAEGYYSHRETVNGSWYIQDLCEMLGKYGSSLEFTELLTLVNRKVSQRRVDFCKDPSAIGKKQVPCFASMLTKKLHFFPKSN
LMPTP block – LMPTP (human) inhibition. recombinant LMPTP-A, OMFP fluorogenic substrate, fluorescence intensity. inhibition, % at 20 µM. 360,000 compounds, 0.22% hits. AID 651560;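 active = compounds that cut the enzyme signal by at least half of the control window in the single-dose screen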;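 note: plate controls were DMSO wells with enzyme plus substrate for no effect and substrate without enzyme for full effect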
Target sequence (P24666 whole entry, looked up): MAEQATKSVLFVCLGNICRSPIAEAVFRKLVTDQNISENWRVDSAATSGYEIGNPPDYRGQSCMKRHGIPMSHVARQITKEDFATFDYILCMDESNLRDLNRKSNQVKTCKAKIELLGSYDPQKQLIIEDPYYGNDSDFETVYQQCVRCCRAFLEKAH
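Test system – LMPTP-A phosphatase enzyme · Quantity – 0.625 nM LMPTP-A final · Reagent – OMFP substrate, 400 µM final · Dosing – one test concentration per compound, 20 µM, with 3% DMSO overall · Timing – 50 min enzyme reaction at room temperature, protected from light · Detection – fluorescence intensity · Controls – substrate-only low control, DMSO enzyme-plus-substrate high control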
DNMT1 block – blocks human DNA methyltransferase DNMT1; P26358; DNMT1 molecular beacon, Hinp1I cleavage, fluorescence; inhibition (reported as % activation of signal), % at 10 µM; 360,000 compounds, 0.83% hits; AID 588458; in the data active = inhibition above about 50%
STEP block – STEP (human) phosphatase inhibition; P54829; recombinant STEP, OMFP fluorogenic substrate, fluorescence; inhibition, % at 20 µM; 360,000 compounds, 0.25% hits;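 active = inhibition at 20 µM, scaled per plate between control wells, above about 37%, limit read from the data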;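 note: 0% = DMSO with enzyme and substrate and 100% = substrate only without enzyme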
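medium = Bis-Tris buffer pH 6.0, 2.5 mM DTT, 0.005% Tween 20 | test system = STEP (striatal-enriched tyrosine phosphatase) enzyme, cell-free | measure = normalized % inhibition | compound dosing = 20 µM, 1% DMSO | also added = 25 µM OMFP | schedule = reaction 20 min, ambient temperature | measured by = fluorescence read at 480 nm ex / 540 nm em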
* = called active by the depositor; . = not tested or not shown; ! = not active in a repeat. A selection: hits, their analogues and other compounds. The true share with any hit is near 1.7%.

SMILES | Scp1 inh | SUMO1 PPI mod | CASP6 VEID inh | LMPTP block | DNMT1 block | STEP block
COc1cc([N+](=O)[O-])ccc1NC(=S)NNC(=O)c1ccc2c(c1)OCO2 | -8 | -32 | 1 | -1 | -1 | 0
COC(=O)[C@H]1[C@H](CO)[C@H]2Cn3c(cccc3=O)[C@H]2N1CC1CCOCC1 | . | . | 70* | . | . | .
Cn1c(N)c(C(=O)COC(=O)Cc2cccs2)c(=O)n(C)c1=O | 1 | 2 | -5 | -1 | 3 | -3
Cc1ccccc1CN1[C@@H](C)[C@H](c2ccccc2)Oc2cccc(NCC(C)C)c2S1(=O)=O | . | . | 63* | . | . | .
Nc1c(Br)cc(Br)c2c1[nH]c(=O)c1ccccc12 | . | 2 | 39* | 1 | 43 | 1
CCN(CC)S(=O)(=O)c1cc(NC(=O)c2ccccc2OCc2c(C)noc2C)ccc1C | -11 | 4 | -1 | 1 | -6 | -2
Cc1c(CC(=O)N[C@@H](CCCNC(N)=O)C(=O)O)c(=O)oc2cc3oc4c(c3cc12)CCCC4 | . | 2 | 1 | -1 | 0 | 1
O=C(NCc1ccco1)c1ccc(F)c(S(=O)(=O)N2CCCCC2)c1 | -3 | 3 | -1 | 0 | -1 | 9
Cc1cc(SCC(=O)c2ccccc2)n2nc(C)nc2n1 | 7 | -7 | 3 | 0 | -1 | 1
COc1cccc(-c2cc(C(=O)NC3CC3)c3ccccc3n2)c1 | 1 | -11 | -4 | 0 | -2 | 2
O=C(CCc1ccc(O)cc1)NNC(=S)NCCc1ccccc1 | -13 | 5 | -3 | -2 | -2 | -1
Cc1cccc(N2C(=O)c3cccc4c(N)ccc(c34)C2=O)c1 | 0 | -107 | -19 | -8 | 75* | -115
CCn1c(CSc2nc3ccccc3s2)nnc1SCC(=O)c1ccc(O)c(O)c1 | 59* | 13 | . | 50 | 8 | 1
O=C(c1ccncc1)N1CCCCN2[C@H](C1)[C@H](c1ccc(C#Cc3ccccn3)cc1)[C@@H]2CO | . | . | 37* | . | . | .
NC(=S)N=Nc1ccc(NN=C(N)N)cc1 | -14 | 27 | -7 | 41 | 6 | 84*
CC1CCN(Cc2c(O)ccc3c2O/C(=C\c2ccco2)C3=O)CC1 | 14 | 25 | . | 10 | 47 | 3
CC(=O)c1cnc(N(C)C)s1 | -6 | -4 | . | -1 | 0 | -1
CO[C@@H]1CN(C)C(=O)c2ccc(NC(=O)C3CC3)cc2OC[C@@H](C)N(C)C[C@H]1C | . | . | 99* | . | . | .
Cc1ccc(C2=NOC(=O)/C2=C\C=C\c2ccccc2)cc1 | -10 | 41* | 1 | 2 | 28 | -2
Cc1ccc2nc(N3C(=O)C(O)=C(C(=O)c4ccco4)C3c3ccc(O)cc3)sc2c1 (stereo unspecified) | . | -22 | 1 | 2 | 0 | 5
Cc1ccc(-n2nnnc2SCCNS(=O)(=O)c2ccccc2)cc1C | -3 | 0 | . | 0 | -2 | -1
Cc1cc(C)c(C#N)c(SCC(=O)Nc2nonc2N)n1 | -3 | 46* | 1 | 3 | 0 | 0
CCCCN1C(=O)C(=O)NC[C@@H]1CC1CCCCC1 | . | 45* | -2 | 7 | . | .
CN1CCc2nc3sc(C(=O)C45CC6CC(CC(C6)C4)C5)c(N)c3cc2C1 | 2 | 6 | . | 2 | 78* | 5
C=C(C)C(=O)Nc1cccc(C2=NOC3(C2)C[C@@H](C(N)=O)N(C(=O)c2ccc(OC)cc2)C3)c1 (stereo partly specified) | 99* | 107* | . | 2 | 96* | 13
SMILES | Scp1 inh | SUMO1 PPI mod | CASP6 VEID inh | LMPTP block | DNMT1 block | STEP block
O=C(NC1CCCCC1)C(c1ccnc2ccccc12)N1CCc2ccccc2C1 (stereo unspecified) | . | -13 | 76* | 0 | -21 | -2
CCN(CC)c1ccc2nc3c4ccccc4c(=O)cc-3oc2c1 | -1 | . | 10 | . | . | .
O=C(CCN1C(=O)NC2(CCCC2)C1=O)Nc1cccc(S(=O)(=O)N2CCOCC2)c1 | -2 | 6 | 42* | -1 | -1 | -2
O=C(CSc1c2c(nc3ccccc13)CCCC2)NCc1ccco1 | -1 | -2 | 15 | -1 | 0 | 0
O=C(COC(=O)c1ccc(Br)o1)Nc1nc2c(F)c(F)c(F)cc2s1 | 35 | 4 | 3 | 60* | 10 | 14
O=C1N=C(N2C=CC(=C3C=CNC=C3)C=C2)/C(=C/N=NC(=O)c2ccccc2O)S1 | 33 | -4 | 36* | 8 | 13 | 7
CCOc1ccc(NC(=O)c2ccc(CNc3c(N4CCCC4)c(=O)c3=O)cc2)cc1 | -2 | 45* | -1 | -1 | 4 | 0
CC(C)c1ccc(OCCCCN2CCCCC2)cc1 | 3 | -4 | -12 | -2 | 1 | -2
CCNc1nc(NCC)n2c(SCC(=O)Nc3ccc(C)c(C)c3)nnc2n1 | 30 | 11 | 37* | 0 | 13 | 1
O=C(O)C1C2C=CC(C2)C1C(=O)NCc1cccs1 (stereo unspecified) | 31 | 8 | 45* | 1 | 18 | 8
CCn1cc(C(=O)O)c(=O)c2cc(F)c(N3CCN(C(=S)NC(=O)c4cccc(C)c4)CC3)cc21 | -12 | 5 | 1 | 60* | -3 | 2
O=C(N[C@H]1CC[C@@H](CCNS(=O)(=O)c2ccc(F)cc2)O[C@@H]1CO)C1CCCC1 | . | . | 1 | . | . | .
CCn1cc(C(=O)O)c(=O)c2cc(F)c(N3CCN(C(=S)NC(=O)c4ccc(Br)cc4)CC3)cc21 | -7 | 25 | . | 61* | -2 | 3
CC(C)CS(=O)(=O)C1=NN2C(=N)/C(=C\c3ccc(OC(=O)c4ccco4)cc3)C(=O)N=C2S1 | 69* | -6 | -3 | 5 | 10 | 10
Cc1ccc(C)c(NS(=O)(=O)c2cc(C(=O)Nc3ccccc3-c3ccccc3)ccc2Cl)c1 | -1 | -4 | -3 | 0 | 3 | 0
CN1CCN(C2CN(Cc3cn(Cc4cccc(Cl)c4)nn3)S(=O)(=O)C2)CC1 (stereo unspecified) | . | 1 | -12 | -5 | . | .
CC(/C=N/n1cnnc1)=C\c1ccccc1 | -5 | -14 | . | 0 | 1 | -2
O=C(COc1ccccc1Cl)Nc1ccc(C(=O)O)cc1NC(=O)COc1ccccc1Cl | 3 | 6 | 6 | -1 | 2 | -2
O=C1Cc2cc(S(=O)(=O)N3CCN(c4ccc(C(=O)O)cc4)CC3)ccc2N1 | . | 31 | 38* | 18 | -4 | -1
O=C(N/N=C/c1ccc(O)cc1O)C(=O)N/N=C/c1ccc(O)cc1O | -7 | 15 | 39* | 13 | 1 | -2
Cc1ccc(Cl)cc1NC1=C/C(=N\S(=O)(=O)c2cccs2)c2ccccc2C1=O | -12 | -9 | 1 | 5 | 57*! | 4
N#CCCC(CCC#N)(CCC#N)c1cc[n+](CCc2ccccn2)cc1 | -3 | 0 | 0 | -2 | -1 | 3
Cc1cccc(N2CCN(C(=S)Nc3ccc4nc(N5CCN(C)CC5)cc(C)c4c3)CC2C)c1 (stereo unspecified) | -6 | -36 | -16 | -3 | 10 | 6
NC(=O)c1nsc(C(=O)N(CC(=O)NCc2ccco2)c2ccccc2F)c1N | -3 | 50* | . | -1 | 2 | 0

Screening data deposited in PubChem BioAssay by several laboratories.
